Laboratory results: ChEMBL document CHEMBL1154304, “Triterpenoids and flavonoids from celery (Apium graveolens)” (J Nat Prod, 2009)

Tested on: RAW264.7
Assay: Antiinflammatory activity against mouse RAW264.7 cells assessed as inhibition of LPS-induced nitrite accumulation after 24 hrs by Griess reagent method
Type: functional, cell-based
Conditions: RAW264.7, 24 h
Outline: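 RAW 264.7 mouse macrophages in RPMI 1640 with 10% heat-inactivated FBS, penicillin/streptomycin, seeded at 1×10^5 cells/well, adhered 2 h at 37 °C, 5% CO₂. LPS 1 μg/mL for 24 h with or without compounds in DMSO (0.2% v/v final). Nitrite in supernatant read with Griess reagent against sodium nitrite standards (0–100 μM). Inhibition is relative to LPS-only and untreated wells. MTT viability check run in parallel. Triplicate, mean ± SD of three experiments.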

SMILES | IC50 [µM]
O=c1cc(-c2ccc(O)c(O)c2)oc2cc(O[C@@H]3O[C@H](CO)[C@@H](O)[C@H](O)[C@H]3O)cc(O)c12 [GALUTEOLIN] | > 20
C[C@H]1[C@H](C)C(=O)C[C@]2(C)C[C@H](O)[C@]3(C)C(=CC(=O)[C@@H]4[C@@]5(C)C[C@H](O[C@@H]6O[C@H](CO)[C@@H](O)[C@H](O)[C@H]6O)[C@H](O)C(C)(C)[C@@H]5CC[C@]43C)[C@H]12 | > 20
C[C@H]1[C@H](C)C(=O)C[C@]2(C)C[C@H](O)[C@]3(C)C(=CC(=O)[C@@H]4[C@@]5(C)CC[C@H](O)[C@](C)(CO[C@@H]6O[C@H](CO)[C@@H](O)[C@H](O)[C@H]6O)[C@@H]5CC[C@]43C)[C@H]12 | > 20
COc1cc(/C=C/C(=O)OC[C@@]2(O)CO[C@@H](O[C@H]3[C@H](Oc4cc(O)c5c(=O)cc(-c6ccc(O)c(O)c6)oc5c4)O[C@H](CO)[C@@H](O)[C@@H]3O)[C@@H]2O)ccc1O | > 20
COc1cc(-c2cc(=O)c3c(O)cc(O[C@@H]4O[C@H](CO)[C@@H](O)[C@H](O)[C@H]4O)cc3o2)ccc1O | > 20
CC1(C)C[C@H]2C3=CC(=O)[C@@H]4[C@@]5(C)CC[C@H](O)[C@](C)(CO[C@@H]6O[C@H](CO)[C@@H](O)[C@H](O)[C@H]6O)[C@@H]5CC[C@@]4(C)[C@]3(C)[C@@H](O)C[C@@]2(C)CC1=O | > 20
COc1cc(/C=C/C(=O)CC(=O)/C=C/c2ccc(O)c(OC)c2)ccc1O [CURCUMIN] | 8.3
O=c1cc(-c2ccc(O)cc2)oc2cc(O[C@@H]3O[C@H](CO)[C@@H](O)[C@H](O)[C@H]3O)cc(O)c12 [APIGETRIN] | > 20
O=c1cc(-c2ccc(O)cc2)oc2cc(O)cc(O)c12 [APIGENIN] | 6.7
O=c1c(O)c(-c2ccc(O)c(O)c2)oc2cc(O)cc(O)c12 [QUERCETIN] | 11.4
COc1cc(/C=C/C(=O)OC[C@@]2(O)CO[C@@H](O[C@H]3[C@H](Oc4cc(O)c5c(=O)cc(-c6ccc(O)cc6)oc5c4)O[C@H](CO)[C@@H](O)[C@@H]3O)[C@@H]2O)ccc1O | > 20
COc1cc(/C=C/C(=O)OC[C@@]2(O)CO[C@@H](O[C@H]3[C@H](Oc4cc(O)c5c(=O)cc(-c6ccc(O)c(OC)c6)oc5c4)O[C@H](CO)[C@@H](O)[C@@H]3O)[C@@H]2O)ccc1O | > 20
COc1cc(-c2cc(=O)c3c(O)cc(O)cc3o2)ccc1O [CHRYSOERIOL] | 14.2
O=c1cc(-c2ccc(O)cc2)oc2cc(O[C@@H]3O[C@H](CO)[C@@H](O)[C@H](O)[C@H]3O[C@@H]3OC[C@](O)(CO)[C@H]3O)cc(O)c12 [APIIN] | > 20
O=c1cc(-c2ccc(O)c(O)c2)oc2cc(O)cc(O)c12 [LUTEOLIN] | 7.5
O=C1C[C@@H](c2ccc(O)cc2)Oc2cc(O[C@@H]3O[C@H](CO)[C@@H](O)[C@H](O)[C@H]3O[C@@H]3OC[C@](O)(CO)[C@H]3O)cc(O)c21 | > 20
